High-throughput results: PubChem, several laboratories
MsrA inh: bovine MsrA inhibition. AID 651718. 360,000 tested, 0.75% active. inhibition, % at 15.5 µM. purified bovine MsrA, absorbance read-out; in the data active = inhibition above about 4.5%;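 note: 0% = vehicle wells with enzyme and 100% = reference inhibitor wells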
MsrA act: activates bovine MsrA enzyme | purified bovine MsrA, absorbance read-out | activation, % at 10.6 µM | 360,000 tested, 0.3% active; in the data active = activation above about 7.5%;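 note: 0% = vehicle and 100% = reference activator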
AHR activator: activates the human aryl hydrocarbon receptor. P35869. AHR-responsive luciferase reporter cells, luminescence. activation, % at 5 µM. 320,000 tested, 2.5% active. AID 2796; in the data active = activation above about 47%;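 note: 0% = vehicle wells and 100% = reference agonist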
Tb MetRS inh: blocks T. brucei methionyl-tRNA synthetase activity; 360,000 tested, 0.4% active; inhibition, % at 11.9 µM; purified T. brucei MetRS, ATP depletion, Kinase-Glo luminescence;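 active = inhibition above a per-plate cutoff of the control wells' mean inhibition plus 3 SD, cut at about 5.5% in these data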;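 note: 0% = DMSO wells median and 100% = median of wells with control inhibitor compound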
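technique = Kinase-Glo luminescence, ATP depletion format | system = purified MetRS (methionyl-tRNA synthetase) enzyme from Trypanosoma brucei | timing = 15 min preincubation, 2 h reaction, all 25 °C | evaluation = percent inhibition versus plate control medians | dosing = single dose, 11.9 µM final nominal, 0.9% final DMSO | also added = substrates ATP, L-methionine and bulk Escherichia coli tRNA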
HTR2A ag: agonists of mouse serotonin 5-HT2A receptor (HTR2A). CHO-K1 mHTR2A beta-arrestin complementation, luminescence; percent of 30 µM serotonin response. activation, % at 7.6 µM. 360,000 tested, 0.66% active. AID 624169;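 active = activation above a run cutoff, the mean activation of all tested compounds plus 3 SD, cut at about 14% in these data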;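 note: 0% = plate median of compound wells and 100% = 30 µM serotonin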
Target sequence (P35363 whole entry, looked up): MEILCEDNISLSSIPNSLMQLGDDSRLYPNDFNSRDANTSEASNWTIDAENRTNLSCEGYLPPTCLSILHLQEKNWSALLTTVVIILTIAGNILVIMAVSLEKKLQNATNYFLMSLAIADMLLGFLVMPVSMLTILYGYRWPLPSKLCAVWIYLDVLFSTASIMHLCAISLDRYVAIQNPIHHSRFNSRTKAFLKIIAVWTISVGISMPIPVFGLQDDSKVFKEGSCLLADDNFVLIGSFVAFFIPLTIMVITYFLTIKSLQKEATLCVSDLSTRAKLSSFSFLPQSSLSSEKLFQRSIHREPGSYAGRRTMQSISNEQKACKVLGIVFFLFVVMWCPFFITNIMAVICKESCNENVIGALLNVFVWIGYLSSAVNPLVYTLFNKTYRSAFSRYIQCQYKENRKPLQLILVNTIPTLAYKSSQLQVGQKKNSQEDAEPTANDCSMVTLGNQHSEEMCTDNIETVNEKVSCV
AI-2 QS mod: Vibrio harveyi AI-2 quorum sensing modulation; 300,000 tested, 0.4% active; activity change, % at 7.5 µM; Vibrio harveyi JMH597 AI-2 luminescence/OD600 ratio, 9 h; stronger effect = lower value; strain lacks LuxN and CqsS sensors; 0 = neutral-control median; in the data active = activity change below about -75%, passing the limit was not always enough;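 note: luminescence divided by OD600 gain over 9 h not by final OD600 alone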
Tb MetRS conf: Trypanosoma brucei MetRS inhibition confirmed; shares compounds with Tb MetRS inh; T. brucei MetRS enzyme, luminescence (ATP depletion); inhibition, % at 11.9 µM; 1,400 tested, 93% active; AID 624412; in the data active = inhibition above about 7%
Jurkat cytotox: Jurkat T cell cytotoxicity for MetRS hits | shares compounds with Tb MetRS inh | Jurkat cells viability, ATP luminescence | inhibition, % at 8.3 µM | 1,400 tested, 12% active; in the data active = inhibition above about 15%;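 note: 0% = vehicle and 100% = reference inhibitor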
TbMetRS FP orth: orthogonal test for Trypanosoma brucei MetRS inhibitors; purified T. brucei MetRS, fluorescence polarization; inhibition, % at 11.9 µM; shares compounds with Tb MetRS inh; 1,400 tested, 44% active; in the data active = inhibition above about 17%;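 note: 0% = vehicle wells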
The depositor's hits bear a star; ? = inconclusive; / = no result shown. Most compounds without a hit are left out; they make up all but 4.4% or so of the library.

SMILES	MsrA inh	MsrA act	AHR activator	Tb MetRS inh	HTR2A ag	AI-2 QS mod	Tb MetRS conf	Jurkat cytotox	TbMetRS FP orth
Brc1ccc(OCc2nc3ccccc3[nH]2)cc1	0	-3	8	10*	2	20	16*	0	9
COc1cc(-c2nnc(SCC(=O)Nc3ccc(C(=O)O)cc3)o2)cc(OC)c1OC	-1	-1	0	0	-1	/	/	/	/
NS(=O)(=O)c1ccc(NC(=S)NCc2cccc(Cl)c2)cc1	-1	1	-1	17*	-1	9	36*	29*	12
CN(C)S(=O)(=O)c1cc(NC(=O)c2ccc(-n3ccnc3)c([N+](=O)[O-])c2)ccc1Cl	-1	0	53*	9.9*	0	3	22*	34*	14
N#Cc1nc(COc2ccc(Cl)cc2Cl)oc1N1CCOCC1	1	-1	-2	11*	3	19	22*	8	7
C1=C(CCNc2ncnc3c2[nH]c2ccccc23)CCCC1	0	-2	-3	79*	-4	/	97*	56*	76*
FC(F)(F)c1cc(-c2ccco2)nc(N2CCN(Cc3ccccc3)CC2)n1	1	-1	-1	0	-5	14	/	/	/
CCN1C(=O)N(C(C)=O)[C@H]2C[C@H](C(=O)N3CCCC3)[C@H](C)[C@H](c3ccccc3)C[C@H]21	0	/	/	/	/	/	/	/	/
Cc1ccc2cc(CN(Cc3ccc(F)cc3)Cc3nnnn3C3CCCC3)c(=O)[nH]c2c1	-1	-2	1	-1	-2	7	/	/	/
O=C(CSc1nnc2ccc(-c3ccc(Br)cc3)nn12)NCC1CCCO1 (centres undefined)	1	-1	-2	8.0*	0	12	33*	1	12
COc1ccc(NC(=O)C(NC(C)=O)C(=O)Nc2ccc(F)cc2)cc1 (centres undefined)	0	-4	3	9.6*	1	27	19*	-6	0
Nc1nc(Nc2ccccc2)nc2ccccc12	1	-9	42	19*	-7	15	31*	20*	18*
Cc1ccc(C(=O)NCC(=O)Nc2ccccc2C(F)(F)F)cc1	2	-3	2	0	3	-4	/	/	/
CCCCNC(=O)C1(C)CCN1C(=O)c1cc2ccccc2s1 (centres undefined)	0	-5	/	0	-5	/	/	/	/
O=C(NCc1ccccc1)C(c1ccco1)N1CCN(CCN2CCOCC2)CC1 (centres undefined)	1	/	/	/	/	/	/	/	/
C[C@H](O)[C@@H]1CN2CCc3c([nH]c4ccccc34)[C@@H]2C[C@@H]1N(C)C(=O)Nc1cc(Cl)cc(Cl)c1	1	-4	/	29*	7	/	58*	9	37*
O=c1c2cc(Br)ccc2[nH]c(=S)n1Cc1ccccn1	1	-15	67*	10*	-3	6	21*	-7	5
CC(C)c1ccc(CNc2c([N+](=O)[O-])c(=O)oc3ccccc23)cc1	0	-14	30	-1	-2	20	/	/	/
Cc1ccc2nc(C3CCCN(C(=O)NCc4ccccc4)C3)[nH]c2c1 (centres undefined)	2	-2	15	15*	1	5	23*	-3	9
CNc1ccc(-c2cccc(CO)c2)cn1	0	-2	/	0	-9	/	/	/	/
CC1(C(=O)NS(=O)(=O)Cc2ccccc2C(F)(F)F)CCN1C(=O)c1cccc(F)c1 (centres undefined)	1	-11	/	0	3	/	/	/	/
Cc1c(NS(=O)(=O)c2cc(C(=O)NCc3cccc(Cl)c3)ccc2Cl)c(=O)n(-c2ccccc2)n1C	0	-5	/	11*	-3	/	34*	0	24*
C[C@H](CO)N1C[C@H](C)[C@@H](CN(C)C(=O)Nc2ccnc(N3CCOCC3)c2)OCc2cn(nn2)CCCC1=O	2	/	/	/	/	/	/	/	/
COc1cccc(S(=O)(=O)N(C)C[C@@H]2OCc3cnnn3CCCC(=O)N([C@H](C)CO)C[C@@H]2C)c1	0	1	/	-2	-1	/	/	/	/
COc1cc(/C=C/C(=O)OCC(=O)c2c[nH]c3ccccc23)ccc1OC(F)F	0	-3	22	6.3*	-1	14	13*	-1	36*
SMILES	MsrA inh	MsrA act	AHR activator	Tb MetRS inh	HTR2A ag	AI-2 QS mod	Tb MetRS conf	Jurkat cytotox	TbMetRS FP orth
CN(CC(=O)Nc1ccc(F)c(F)c1F)C(=O)c1ccc(-n2cncn2)c([N+](=O)[O-])c1	-1	-4	5	7.7*	-6	-6	33*	-6	17*
Cc1ccc(C2C(C#N)=C(N)Oc3cc(N)ccc32)cc1 (centres undefined)	0	-4	-3	0	-1	16	/	/	/
NS(=O)(=O)c1ccc(NC(=O)c2c(Cl)cccc2Cl)cc1	1	-4	-4	0	3	14	/	/	/
Cc1ccc(S(=O)(=O)/N=C2/NC(=O)/C(=C\c3ccccc3)S2)cc1	4	-5	2	0	-2	/	/	/	/
O=C(CSc1nnc(Nc2ccccc2)s1)NC1CCS(=O)(=O)C1 (centres undefined)	1	-2	2	9.4*	2	/	27*	0	9
O=C(Nc1ccc(Cc2ccncc2)cc1)c1ccc([N+](=O)[O-])o1	1	3	-1	-1	-5	?	/	/	/
CC(=O)c1ccc(NC(=O)CCCCCn2nnc3ccccc3c2=O)cc1	-1	-1	10	0	3	10	/	/	/
O=c1ccn2c(n1)OC1CC2OC1COC(c1ccccc1)(c1ccccc1)c1ccccc1 (centres undefined)	0	/	/	/	/	/	/	/	/
COC(=O)Cc1nnn2c1[C@H](C)[C@H](C(C)(C)C)OCC2	0	/	/	/	/	/	/	/	/
O=C(Nc1cccc2ncccc12)c1ccc(Br)c([N+](=O)[O-])c1	0	-1	4	31*	2	15	56*	22*	35*
